Measurements as given in PubChem BioAssay AID623917 (The Scripps Research Institute Molecular Screening Center, 2012).
Activity calls are given as the source filed them.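 The calls were made as follows: active = E. coli viability under 80% of the solvent control at every tested dose; inactive = viability of 80% or more at every tested dose.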

Test system: E. coli V66 viability, colony formation, Hfr cross
Assay: E. coli V66 viability loss, concentration series, dose response, cytotoxicity control for AddAB inhibitor project, colony formation, Hfr recombination (AID 623917)
Details: active compounds read low
How it was run: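 Signal: colony counts on non-selective agar plates, CFU/mL; assay system: E. coli V66 recipient cells; compound: five doses, 0.03–100 µM; incubation: 1 h growth with compound, 1.5 h overall; benchmarks: DMSO control; medium: LB broth; evaluation: V66 CFU/mL as percent of DMSO control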

In the case of CCn1cc(C(=O)O)c(=O)c2cnc(N3CCN(C(=S)Nc4cccc(C(F)(F)F)c4)CC3)nc21, the viability is reported as 100% (inactive).
In the case of O=C(Nc1ncccn1)c1ccc([N+](=O)[O-])o1, the viability is reported as 100% (inactive).
CCn1cc(C(=O)O)c(=O)c2cnc(N3CCN(C(=S)Nc4ccccc4C(F)(F)F)CC3)nc21 was tested, and the viability was 90% (inactive).
In the case of O=C(NCc1cccnc1)c1ccc([N+](=O)[O-])o1, the viability is reported as 100% (inactive).
Work on CCn1cc(C(=O)O)c(=O)c2cc(F)c(N3CCN(C(=S)Nc4cccc(C(F)(F)F)c4)CC3)cc21 yielded a viability of 12%.
With CC1CCc2c(sc(NC(=O)c3ccc([N+](=O)[O-])o3)c2C#N)C1 (stereo not drawn) the viability was 90% (inactive).
With C=CCn1c(Sc2ncc([N+](=O)[O-])s2)n[nH]c1=O the viability was 90% (inactive).
CCn1cc(C(=O)O)c(=O)c2cnc(N3CCNCC3)nc21 was tested, and the viability was 90% (inactive).
